Rad51 HR inh: human RAD51 strand exchange inhibitors, primary screen, biochemical, fluorescence | inhibition, % at 10 µM | DNA repair protein RAD51 homolog 1 (Homo sapiens), Q06609 | 200,000 compounds, 0.085% hits | hRad51 DNA strand exchange, fluorescence dequenching | AID 1385, 2008;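 active = inhibition above 40% at the single screening dose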;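 also: 0% = DMSO control wells and 100% = blanks with heterologous ssDNA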
Target sequence (Q06609 whole entry, looked up): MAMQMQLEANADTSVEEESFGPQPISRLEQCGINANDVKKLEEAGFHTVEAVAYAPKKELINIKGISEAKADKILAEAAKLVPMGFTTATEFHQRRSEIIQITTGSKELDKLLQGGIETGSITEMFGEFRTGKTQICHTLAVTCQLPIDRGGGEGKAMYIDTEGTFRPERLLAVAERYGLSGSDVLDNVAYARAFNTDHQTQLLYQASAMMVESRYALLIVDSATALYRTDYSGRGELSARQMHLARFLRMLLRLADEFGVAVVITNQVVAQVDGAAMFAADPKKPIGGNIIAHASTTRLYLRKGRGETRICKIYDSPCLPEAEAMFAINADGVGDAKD
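System: hRad51 filaments on single-stranded DNA; reagent: Fluorescein- and BHQ1-tagged 47-mer duplex; compound dosing: one concentration, 10 µM final; timing: filaments 15 min 37 °C, then compound 30 min; measured by: fluorescein emission 520 nm, excitation 485 nm; benchmarks: per-plate controls and blanks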
PKD1 inh: inhibitors of human PKD1 kinase, biochemical, fluorescence polarization; Serine/threonine-protein kinase D1 (Homo sapiens), Q15139; PKD1 kinase fluorescence polarization assay; inhibition, % (test concentration not listed); 200,000 compounds, 0.056% hits; AID 797, 2007
L major viab: Leishmania major promastigote growth inhibition, primary screen; Leishmania major promastigotes, resazurin fluorescence viability; inhibition, % at 10 µM; 200,000 compounds, 9% hits;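 also: promastigotes grown with compound for 44 hours at 28 °C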
Arbovirus anti: antivirals against arbovirus infection, primary screen, cell-based, full library, 10K replicate subset. arbovirus infection cell-based antiviral screen. inhibition, % at 10 µM. 200,000 compounds, 0.37% hits. AID 1251, 2008; in the data active = inhibition above about 30%
CHOP inhibitor: inhibitors of CHOP promoter induction, primary screen, cell-based, unfolded protein response, luciferase reporter; CHO-K1 CHOP-promoter luciferase, tunicamycin-induced, 15-18 h; inhibition, % at 10 µM; 220,000 compounds, 3.8% hits;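 active = compounds that reduced the stress-induced luciferase reporter signal by more than about 70% of percent inhibition, limit read from the data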;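 also: 0% = tunicamycin plus vehicle and 100% = wells without tunicamycin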
Wee1 stabilizer: Wee1 degradation inhibitors, primary screen, cell-based, HeLa, Wee1K328M-luciferase, luminescence; Wee1-like protein kinase (Homo sapiens), P30291; HeLa Luc-Wee1K328M stability; 100% = proteasome inhibitor MG132 effect; reporter increase, % at 5 µM; 220,000 compounds, 1.2% hits;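 active = activation above the mean of all tested compounds plus 3 SD, set per screening run, cut at about 8.8% in these data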;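 also: cells exposed to compound for 20 h before luminescence read; 0% = DMSO alone and 100% = MG132 at 30 µM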
* hit, by the source's call; nt = no result shown. Sampled rows, rich in hits. Any-hit rate of the full collection: about 12%. Rule as the data show it, unless noted: active = inhibition above about 50%; inactive = the rest.

SMILES	Rad51 HR inh	PKD1 inh	L major viab	Arbovirus anti	CHOP inhibitor	Wee1 stabilizer
CC(C)C(C(=O)OCC(=O)c1ccccc1)N1C(=O)C2C3C=CC(C3)C2C1=O (stereo not drawn)	13	-3	-7	3	-10	-1
CC(=O)n1cc(N(C(=O)CCl)c2ccccc2)c2ccccc21	nt	nt	nt	nt	107*	0
CN(/N=C/c1cccnc1)c1cnn(-c2ccc(F)c(Cl)c2)c(=O)c1Cl	-1	3	68*	3	-37	-3
Cc1ccc(NC(=O)C(OC(=O)c2ccc(F)cc2)c2ccccc2)cc1Cl (stereo not drawn)	-12	-14	4	-6	73*	1
Nc1cc(S(=O)(=O)Nc2ccc(Br)cc2)ccc1Cl	19	nt	nt	nt	9	9.4*
CCOC(=O)c1c(C)oc(NC(=O)CCl)c1C(=O)OCC	6	-1	10	1	-28	1
c1ccc(CN2CCN(c3nc4ccccc4c4ccccc34)CC2)cc1	2	-7	6	1	44	-2
CCN1C(=O)C(CC(=O)Nc2ccc(OC)cc2)N(CCCN2CCN(c3ccc(F)cc3)CC2)C1=S (stereo not drawn)	-16	-4	73*	4	54	0
CCCC(NS(=O)(=O)c1ccc(C)cc1)C(=O)O (stereo not drawn)	-3	-1	-5	2	3	-3
Cc1ccc(CNC(=O)Nc2ccc3c(c2)N(C)C(=O)CS3)cc1	nt	-2	7	1	8	-3
CCOc1cc(CNCCO)c(Cl)cc1OCC(=O)NCCc1ccccc1	-3	-6	91*	-1	7	0
Fc1ccc(-c2n[nH]c(=S)n2-c2ccc3c(c2)OCCO3)cc1	-3	-2	-4	-1	-3	9.1*
c1ccc(-c2nc(NCc3cccnc3)c3ccccc3n2)cc1	4	-4	80*	4	-6	0
Cc1ccccc1OCC(=O)N/N=C/c1ccc([N+](=O)[O-])o1	-3	-1	98*	2	-38	5
O=C(c1ccc(F)cc1)N1CCN(c2ccc([N+](=O)[O-])c(N3CCOCC3)c2)CC1	-4	-11	57*	7	17	-1
O=C(CCNc1cccc(F)c1)c1cccc([N+](=O)[O-])c1	13	-3	80*	4	4	-2
CCCOc1ccc(CCC(=O)N/N=C/c2ccc([N+](=O)[O-])o2)cc1	-5	nt	nt	nt	-26	2
CNC(=O)[C@H]1O[C@@H](n2cnc3c(N)ncnc32)C(O)[C@H]1O (stereo partly drawn)	nt	nt	nt	nt	-8	nt
Cc1ccc(/C=N/NC(=O)CNC(=O)c2cccc([N+](=O)[O-])c2C)o1	4	6	5	17	2	6
Cn1c(S(=O)(=O)c2ccc([N+](=O)[O-])cc2)nc(Br)c1Br	-12	nt	nt	nt	-9	-2
COc1ccc(CCNc2nc(=S)[nH]c3cc(OC)c(OC)cc23)cc1OC	-2	-5	10	-8	4	-3
COc1ccc(/C=N/NC(=O)c2sc3nc(C)cc(C)c3c2N)cc1	-4	nt	nt	nt	-39	0
Cc1ccc(NC2=C(NC(=O)c3ccccc3)C(=O)c3ccccc3C2=O)cc1Cl	-1	2	98*	-38	-65	-3
CCN1C(=O)C(O)(CC(=O)/C=C/C=C/c2ccccc2)c2ccccc21 (stereo not drawn)	nt	0	75*	-4	-15	0
COc1ccc(CN(C)C(=O)CCl)cc1	5	-7	32	7	-53	3
SMILES	Rad51 HR inh	PKD1 inh	L major viab	Arbovirus anti	CHOP inhibitor	Wee1 stabilizer
Cc1cc(C)c2c(N)c3cccc(C)c3nc2n1	-32	-10	100*	-29	-8	3
CCOc1cc(S(=O)(=O)NCCN2CCOCC2)c(C)cc1C	nt	-7	1	3	-8	5
COc1ccc(S(=O)(=O)N[C@H](C(=O)N2CC[C@@]3(O)CCCC[C@H]3C2)c2ccccc2)cc1	nt	13	7	10	-3	1
COCCn1c(SCc2nc3ccccc3c(=O)[nH]2)nc2ccccc2c1=O	3	-4	20	10	27	0
Cc1ccc2c(CSc3nncn3C)cc(=O)oc2c1C	2	-4	-1	11	17	1
O=C(NCc1cccs1)c1ccccc1	5	-12	4	-2	15	-1
Cc1ccc(C)c(CN2C(=O)COc3ccc(C(=O)c4ccccc4C(=O)O)cc32)c1	5	0	100*	-12	40	-1
Cc1ccc2[nH]c(=O)c(C(c3nnnn3CC3CCCO3)N3CCCc4ccccc43)cc2c1 (stereo not drawn)	-3	-11	4	0	53	-1
Cc1cc(N2CCN(C)CC2)nc2ccc(NC(=O)c3ccc(Br)o3)cc12	-3	-8	92*	-33	-23	-3
O=C(N/N=C/c1sc2ccccc2c1O)c1ccccc1	-223	-10	98*	-35	65	6
FC(F)(F)c1nc(Oc2ccccc2)c2ccccc2n1	1	-6	0	4	83*	-1
COc1ccc(OC)c(NC(=O)c2cccc(S(=O)(=O)N(Cc3ccccc3)c3ccccc3OC)c2)c1	nt	-1	96*	-1	4	3
COc1ccc(-n2cnc3c(sc4nc(N5CCOCC5)c5c(c43)CCCC5)c2=O)cc1	-2	-5	87*	-6	1	-1
COc1n[nH]c(C(=O)Nc2nc3ccccc3s2)c1[N+](=O)[O-]	21	4	70*	4	4	1
O=C(N/N=C/c1ccc(Cl)cc1)c1sccc1OCc1ccc(F)cc1	-2	-2	85*	-17	-7	3
O=C(CCc1nnc(CCCc2ccccc2)o1)NCC(F)(F)F	10	1	-5	8	-17	0
CCN1CCN(CCNC(=O)c2ccc3c(c2)N(Cc2ccc(F)cc2)C(=O)/C(=C/c2ccccc2)S3)CC1	27	4	101*	-30	107*	0
Cc1nnn(C23CC4CC(CC(CC(=O)Nc5ccc(C)c(C)c5)(C4)C2)C3)n1	7	1	68*	-3	18	-2
CCOc1ccc2nc(SCC(=O)N3CCCCCC3)c(C#N)cc2c1	7	-6	64*	-3	-32	1
CC(C)(C)c1cc(C(F)(F)F)nc(SCCCNC(=O)c2ccco2)n1	-19	0	14	5	86*	4
CC1CCc2sc(NC(=O)C3CC(Cl)=CCC3C(=O)O)c(C#N)c2C1 (stereo not drawn)	-4	3	-7	23	-10	2
Cc1nc2ccc(NC(=O)c3nn(CC(C)C)c(=O)c4ccccc34)cc2s1	nt	-2	5	-25	47	2
Cc1cccc(OCC(=O)Nc2nonc2NC(=O)COc2cccc(C)c2)c1	-5	-1	-4	12	-13	-1
